Reference: ChEMBL document CHEMBL2384958, “Potential of lichen secondary metabolites against Plasmodium liver stage parasites with FAS-II as the potential target” (J Nat Prod, 2013)
≈ marks a conversion by molar mass, not a printed value. Calls of active or inactive are those of the source. The rule behind the calls is not given here.

Experiments:
[1] = Inhibition of Plasmodium falciparum FabZ using crotonoyl-CoA as substrate preincubated for 10 mins prior to substrate addition
[2] = biological target: T1, Enoyl-[acyl-carrier-protein] reductase [NADH] FabI (Escherichia coli K-12, UniProt P0AEK4); test: Inhibition of Escherichia coli FabI using 2-dodecenoyl-CoA as substrate at pH 8
T1 sequence (P0AEK4 whole entry): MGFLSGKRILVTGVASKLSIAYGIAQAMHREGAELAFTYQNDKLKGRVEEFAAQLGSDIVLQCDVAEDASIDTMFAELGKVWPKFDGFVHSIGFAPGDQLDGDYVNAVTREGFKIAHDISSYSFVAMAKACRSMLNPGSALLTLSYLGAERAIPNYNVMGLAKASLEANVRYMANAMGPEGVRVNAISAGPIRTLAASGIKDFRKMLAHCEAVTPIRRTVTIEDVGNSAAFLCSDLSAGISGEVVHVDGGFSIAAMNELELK

[3] = Inhibition of Plasmodium falciparum FabI using crotonoyl-CoA as substrate preincubated for 10 mins prior to substrate addition
[4] = Inhibition of Plasmodium falciparum FabG using acetoacetyl-CoA as substrate
Danio rerio [5] = species: Danio rerio; test: Toxicity in zebrafish larva measured at 4 days postfertilization; type: organism-based; details: in vivo, 96 h
Procedure, shortened: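 Transgenic fabp10a:DsRed2 larvae raised at 28.5 °C (14 h light/10 h dark), sorted for liver fluorescence at 3 dpf and exposed to compounds, 10 larvae per well; general and heart toxicity checked at 4 dpf to set maximum-tolerated concentration.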

[6] = system: Mycobacterium tuberculosis; test: Antimycobacterial activity against Mycobacterium tuberculosis ATCC 27294; type: functional
[7] = Inhibition of Staphylococcus aureus FabI using dodecenoyl ACP at pH 7.8
Plasmodium berghei [8] = test: Antiplasmodial activity against liver stage of Plasmodium berghei ANKA expressing GFP infected in human Huh7.5 cells assessed as reduction in PB18S gene expression after 48 hrs by qRT-PCR analysis; type: functional, organism-based; details: Huh-7, 48 h
Procedure, shortened: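 HuH7.5 cells infected with freshly dissected P. berghei GFP sporozoites (30 000 per 60 000 cells); 48 h culture with compounds (10 to 100 μM) at 37 °C, media changed every 24 h. Total RNA extracted, DNase treated; PB18S expression normalized to DMSO controls; IC50 estimated; atovaquone positive control.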

Danio rerio [9] = species: Danio rerio; test: Hepatotoxicity in zebrafish larva expressing fabp10a:DsRed2 assessed as change in liver size at 0.3 uM measured at 6 days postfertilization by fluorescence microscopic analysis; type: toxicity, organism-based; details: in vivo, 144 h
Procedure, shortened: (§1)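 Transgenic fabp10a:DsRed2 zebrafish were raised at 28.5 °C on a 14 h light/10 h dark cycle. Larvae were sorted at 3 dpf for liver fluorescence and exposed to compounds at 10 per well, with 1% DMSO controls. General and heart toxicity were checked at 4 dpf, dosing went up to the maximum-tolerated concentration, and five liver phenotypes were scored at 6 dpf by fluorescence microscopy.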

Plasmodium berghei [10] = test: Antiplasmodial activity against liver stage of Plasmodium berghei ANKA expressing GFP infected in human Huh7.5 cells assessed as decrease in size at 10 uM after 48 hrs by immunofluorescence analysis; type: functional, organism-based; details: Huh-7
Procedure, shortened: (§2)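 HuH7.5 cells (50 000/well, chambered slides) were infected with 33 000 freshly dissected P. berghei GFP sporozoites and incubated 48 h with compound or 0.1% DMSO. Cells were fixed in 10% neutral buffered formalin and stained with mouse anti-Plasmodium HSP70 (FITC) plus Hoechst. Parasite size was imaged by fluorescence microscopy with a 40× objective.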

[11] = Inhibition of Mycobacterium tuberculosis FabI using 2-dodecenoyl-CoA as substrate at pH 6.8
Escherichia coli = test: Antibacterial activity against Escherichia coli ATCC 8739; type: functional, organism-based; details: ATCC 8739, ATCC 8739
Procedure, shortened: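 E. coli ATCC 8739 whole cells tested in triplicate by a previously reported method. Compounds were fully solubilized beforehand, with brief agitation or sonication used for DMSO solutions at high test concentrations (>120 μM).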

[12] = Cytotoxicity against human Huh7.5 cells after 24 hrs by Cell-titerGlo luminescence assay; type: cell-based; details: Huh-7, 24 h
Procedure, shortened: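 HuH7.5 human hepatoma cells (30 000/well) in advanced DMEM complete medium were exposed to compounds for 24 h, or to 0.1% DMSO as reference. Viability was read by CellTiter-Glo luminescence.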

Plasmodium berghei [13] = test: Antiplasmodial activity against liver stage of Plasmodium berghei ANKA expressing GFP infected in human Huh7.5 cells assessed as decrease in size at 1 uM after 48 hrs by immunofluorescence analysis; type: functional, organism-based; details: Huh-7; procedure, shortened: as §2
KB = test: Cytotoxicity against human KB cells after 72 hrs by Alamar Blue assay; type: functional, cell-based
Danio rerio [14] = species: Danio rerio; test: Hepatotoxicity in zebrafish larva expressing fabp10a:DsRed2 assessed as reduction in liver size at 60.2 uM measured at 6 days postfertilization by fluorescence microscopic analysis; type: toxicity, organism-based; details: in vivo, 144 h; procedure, shortened: as §1
Plasmodium falciparum = test: Antiplasmodial activity against blood stage of chloroquine and pyrimethamine-resistant Plasmodium falciparum K1 after 48 hrs by [3H]-hypoxanthine incorporation assay; type: functional, organism-based
Procedure, shortened: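 0.4% parasitemia in assay medium with 15 μM hypoxanthine; compounds incubated 48 h before 3H-hypoxanthine added; run in duplicate.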

Danio rerio [15] = species: Danio rerio; test: Hepatotoxicity in zebrafish larva expressing fabp10a:DsRed2 assessed as change in liver size at 3.6 to 60.2 uM measured at 6 days postfertilization by fluorescence microscopic analysis relative to control; type: toxicity, organism-based; details: in vivo, 144 h; procedure, shortened: as §1
Plasmodium berghei [16] = test: microbe, parasite or virus in culture; details: Huh-7
Plasmodium = test: Antiplasmodial activity against blood stage of Plasmodium; type: functional
Procedure, shortened: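 P. falciparum K1 (chloroquine/pyrimethamine-resistant) culture with 3H-hypoxanthine incorporation read-out, run in duplicate. Assay medium held 15 μM hypoxanthine, parasitemia 0.4%, and compounds were incubated 48 h before 3H-hypoxanthine was added.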

Plasmodium berghei [17] = test: microbe, parasite or virus in culture; details: ANKA, HepG2
Staphylococcus aureus = test: Antibacterial activity against Staphylococcus aureus ATCC 6538; type: functional
Procedure, shortened: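 S. aureus ATCC 6538 whole cells tested in triplicate by a previously reported method. Compounds were fully solubilized beforehand, with brief agitation or sonication for high test concentrations (>120 μM) in DMSO.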

Danio rerio [18] = species: Danio rerio; test: Hepatotoxicity in zebrafish larva expressing fabp10a:DsRed2 assessed as enlargement of liver at 15.5 uM measured at 6 days postfertilization by fluorescence microscopic analysis; type: toxicity, organism-based; details: in vivo, 144 h; procedure, shortened: as §1

SMILES | IC50 [1] | IC50 [2] | IC50 [3] | IC50 [4] | MTD (Danio rerio [5]) | MIC [6] | IC50 [7] | IC50 (Plasmodium berghei [8]) | Activity (Plasmodium berghei [10]) | IC50 (Escherichia coli) | IC50 [12] | IC50 (KB) | IC50 (Plasmodium falciparum) | Activity (Danio rerio [15]) | also measured
CC(=O)C1=C(O)C=C2Oc3c(C(C)=O)c(O)c(C)c(O)c3[C@@]2(C)C1=O [(+)-USNIC ACID] | > 200 µM | 47 µM | > 200 µM | > 200 µM | 0.3 µM | 15.1 µM (≈ 5.2 µg/mL) | 190 µM | 2.3 µM | Active | > 64 µM | > 100 µM | – | – | – | Activity (Danio rerio [9]): Non-toxic; IC50 [11]: 190 µM; Activity (Plasmodium berghei [13]): Active
COc1cc(C)c(C(=O)Oc2cc(C)c(C(=O)O)c(O)c2)c(O)c1 [EVERNIC ACID] | 10.7 µM | 90 µM | 36.1 µM | > 200 µM | 60.2 µM | – | 170 µM | 77.3 µM | inactive | > 64 µM | > 100 µM | 190 µM | 142 µM | >= 40% | Activity (Danio rerio [14]): Toxic
COc1cc(NC(C)CCCN)c2ncccc2c1 (centres undefined) [PRIMAQUINE] | – | – | – | – | – | – | – | – | – | – | – | – | – | – | IC50 (Plasmodium berghei [16]): 7.5 µM; IC50 (Plasmodium): 1.4 µM; IC50 (Plasmodium berghei [17]): 7.5 µM
COc1cc(C(=O)O)c2c(c1C)OC(=O)c1c(C)cc(O)c(C=O)c1O2 [PSOROMIC ACID] | 35.2 µM | > 200 µM | 71.4 µM | 183 µM | 3.6 µM | 123 µM (≈ 44 µg/mL) | > 200 µM | 31.6 µM | inactive | > 64 µM | > 100 µM | 31.6 µM | 29.2 µM | >= 40% | –
COC(=O)/C(=C1/OC(=O)C(c2ccccc2)=C1O)c1ccccc1 [VULPINIC ACID] | 20.5 µM | 84 µM | > 140 µM | > 200 µM | 15.5 µM | – | 90 µM | 10.2 µM | Active | > 64 µM | > 100 µM | – | 48.5 µM | >= 40% | MIC (Staphylococcus aureus): 32 µM (≈ 10.3 µg/mL); Activity (Danio rerio [18]): Toxic
